# Source: ChEMBL document CHEMBL1158486, “Combining hit identification strategies: fragment-based and in silico approaches to orally active 2-aminothieno[2,3-d]pyrimidine inhibitors of the Hsp90 molecular chaperone” (J Med Chem, 2009)
# Active and inactive are the calls of the source. The rule behind the calls is not given here.
# How the values were obtained:
# [1] = Plasma protein binding in C57 mouse at 5 uM after 6 hrs by equilibrium dialysis; assay type: ADME, cell-free; conditions: read-out: PPB (converted)
# Summary of the method: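 Equilibrium dialysis of plasma spiked with compound at 5 μM, 6 h incubation. Plasma and buffer samples precipitated with acetonitrile, supernatants analysed by LC/MSMS. Percent bound = (1 − buffer/plasma) × 100.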
# BT-474 = test: Induction of Hsp72 protein expression in human BT474 cells after 24 hrs by Western immunoblotting; assay type: functional, cell-based
# Summary of the method: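 BT474 or HCT116 cells treated for 24 h at 25, 50, 100, 200 and 400 nM. Lysates prepared in 50 mM Tris-HCl with 2% SDS, pH 6.8, and protein measured by BCA. Equal loads run on SDS-PAGE and transferred to PVDF; probed with ECL detection, with GAPDH as loading control.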
# HCT-116 [2] = test: Depletion of HER2 protein expression in human HCT116 cells at 50 nM after 24 hrs by Western immunoblotting; assay type: functional, cell-based
# HCT-116 [3] = test: Depletion of HER2 protein expression in human HCT116 cells at 200 nM after 24 hrs by Western immunoblotting; assay type: functional, cell-based
smiles,measurement,setting,value
CCNC(=O)c1cc2c(-c3cc(OCCN(CC)CC)c(Cl)cc3Cl)nc(N)nc2s1,"fraction unbound at 6 h, 5 µM",[1],0.093
same,Activity,BT-474,Dose-dependent effect
same,Activity,HCT-116 [2],inactive
same,Activity,HCT-116 [3],inactive
